These results are taken from article PMC9907361 (Gastric cancer : official journal of the International …, 2021).

For one data set, the system named is cells. The conditions noted are these: cited from earlier work.
Data set [1] concerns AGS cells overexpressing WNT1. As to the kind of experiment: Lactose/mannose treatment of WNT1-overexpressing AGS cells. The format is cell-based, human. The note with it: 50 mM, 4 h preincubation. The essentials:
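AGS cells were transfected with HA-WNT1. Lactose or mannose (50 mM) was added 4 h before cell extraction, and the indicated proteins were then detected in the extracts.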

The test system of a further data set is AGS cells. The data set is classed as cell-based, human.
For data set [2], the target named is human STAT3 (residues 127–688) (Homo sapiens, UniProt P40763). As to the kind of experiment: ITC binding of galectin-3 peptides to STAT3. The conditions noted are these: abstract statement. The essentials: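 Human STAT3 residues 127–688 was expressed from pET22b(+) and purified. ITC was run at 25 °C. Wild-type and Y45-phosphorylated galectin-3 peptides (140 μM each) in 20 mM Tris pH 7.5, 300 mM NaCl were injected at 220 s intervals into 7 μM STAT3. Heats of dilution from buffer controls were subtracted, and data were fitted to a single set of binding sites model.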
human STAT3 (residues 127–688), sequence (P40763 127-688): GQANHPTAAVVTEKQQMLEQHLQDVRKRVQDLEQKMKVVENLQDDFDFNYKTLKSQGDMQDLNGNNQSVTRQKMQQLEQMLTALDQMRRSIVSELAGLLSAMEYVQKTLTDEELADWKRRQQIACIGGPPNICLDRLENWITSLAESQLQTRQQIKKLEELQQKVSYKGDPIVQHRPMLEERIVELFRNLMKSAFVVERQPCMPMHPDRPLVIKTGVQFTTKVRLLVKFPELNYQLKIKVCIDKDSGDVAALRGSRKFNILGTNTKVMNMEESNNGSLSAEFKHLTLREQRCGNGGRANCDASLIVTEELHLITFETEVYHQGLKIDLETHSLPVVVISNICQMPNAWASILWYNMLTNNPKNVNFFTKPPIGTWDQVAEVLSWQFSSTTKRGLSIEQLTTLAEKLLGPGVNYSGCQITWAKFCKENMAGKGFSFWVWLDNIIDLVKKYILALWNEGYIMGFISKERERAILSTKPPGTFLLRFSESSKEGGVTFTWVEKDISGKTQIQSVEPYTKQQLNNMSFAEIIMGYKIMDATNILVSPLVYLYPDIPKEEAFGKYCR

“Also recorded” adds a separate entry of the source.

`OC[C@H]1O[C@@H](O[C@H]2[C@H](O)[C@@H](O)C(O)O[C@@H]2CO)[C@H](O)[C@@H](O)[C@H]1O` (mixture of isomers) [lactose]: in the data set with cells (stated without reference), the “cellular uptake of lactose” value is “too polar to be taken up by the cells”. Also, in data set [1], the “inhibition of STAT3 phosphorylation” value is reported as “did not inhibit” and the “inhibition of β-catenin stability” value was “did not inhibit”.

Take `OC[C@H]1O[C@H](Sc2ccc(Cl)c(Cl)c2)[C@H](O)[C@@H](n2cc(-c3cc(F)c(F)c(F)c3)nn2)[C@H]1O` [GB1107]: in the data set on cells, the “uptake across cell membranes” value is listed as “improved uptake across cell membranes; also recorded: can penetrate into cells”.

Consider `OC[C@H]1OC(O)[C@@H](O)[C@@H](O)[C@@H]1O` (stereo partly drawn) [mannose], for which, in data set [1], the “inhibition of STAT3 phosphorylation” value was “did not inhibit” and the “inhibition of β-catenin stability” value was “did not inhibit”.

With IL-6: IL-6 cytokine, the “STAT3 phosphorylation on IL-6 treatment” value with AGS cells (AGS cells, IL-6 alone) is listed as “induced STAT3 phosphorylation”.

As to YPGQ [peptide of galectin-3 (Y45-Q48)], the “direct binding to the STAT3 SH2 domain” value in data set [2] is given as “directly bound to the STAT3 SH2 domain”. Also, the “enhancement of STAT3 phosphorylation” value in the data set with AGS cells (abstract statement) is “enhanced its phosphorylation”.
